Screening data from PubChem.
T cruzi growth-1: T. cruzi intracellular proliferation inhibitors, primary screen, cell-based, beta-gal Tulahuen parasites, NIH3T3 host, luminescence. T. cruzi beta-gal in NIH3T3, GalScreen luminescence, 90 h. inhibition, % at 8.34 µM. actives 5.9% (n = 77,000);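 active means mean inhibition above about 93%, with at least 55% of replicates each passing it, limit read from the data, passing the limit was not always enough; inconclusive means only one of those two conditions holds; inactive means neither condition holds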
GASC1 inh: inhibitors of GASC-1 (KDM4C) histone demethylase, primary screen, biochemical, single concentration HTS; Lysine-specific demethylase 4C (Homo sapiens), Q9H3R0; GST-KDM4C 2-372, H3K9me3 peptide, LANCE TR-FRET; inhibition, % at 12.5 µM; actives 0.15% (n = 96,000); AID 720574, 2013;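 active means mean replicate inhibition above about 25%, with at least 55% of replicates also reaching it, limit read from the data, passing the limit was not always enough; inconclusive means only one of those two conditions met; inactive means neither condition met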
Target sequence (Q9H3R0 2-372 limits assumed): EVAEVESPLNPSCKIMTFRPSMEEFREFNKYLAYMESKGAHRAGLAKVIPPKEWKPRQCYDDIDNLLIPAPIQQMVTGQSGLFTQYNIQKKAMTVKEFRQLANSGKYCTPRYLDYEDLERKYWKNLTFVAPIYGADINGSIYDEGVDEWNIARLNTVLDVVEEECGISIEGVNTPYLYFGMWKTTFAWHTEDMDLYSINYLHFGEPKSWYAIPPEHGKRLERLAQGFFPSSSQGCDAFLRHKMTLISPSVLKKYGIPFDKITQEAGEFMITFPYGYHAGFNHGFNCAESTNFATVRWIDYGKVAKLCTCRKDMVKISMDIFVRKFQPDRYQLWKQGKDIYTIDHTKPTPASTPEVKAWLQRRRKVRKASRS
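System – N-terminal GST-fused human GASC-1 (KDM4C) fragment, residues 2-372 · Input – enzyme final amount 10 nM · Technique – LANCE TR-FRET, Eu antibody, ULight-streptavidin, EDTA, ex 340 nm, em 618/671 nm · Medium – HEPES buffer, pH 7.5, plus ascorbate · Incubation – enzyme reaction 30 min, then detection 60 min, both room temperature · Reagent – H3K9me3 peptide with Fe(II)/2OG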
IDH1 mut inh: inhibitors of IDH1 R132H reductase, primary screen, biochemical, plate reader, single point. AID 624101, 2012. actives 0.18% (n = 70,000). Isocitrate dehydrogenase [NADP] cytoplasmic (Homo sapiens), O75874. diaphorase/resazurin fluorescence, 60 min. inhibition, % at 10 µM; in the data active means inhibition above about 34%; inconclusive means no clear call, values can overlap the other calls; inactive means below about 11%
Target sequence (O75874 whole entry R132H): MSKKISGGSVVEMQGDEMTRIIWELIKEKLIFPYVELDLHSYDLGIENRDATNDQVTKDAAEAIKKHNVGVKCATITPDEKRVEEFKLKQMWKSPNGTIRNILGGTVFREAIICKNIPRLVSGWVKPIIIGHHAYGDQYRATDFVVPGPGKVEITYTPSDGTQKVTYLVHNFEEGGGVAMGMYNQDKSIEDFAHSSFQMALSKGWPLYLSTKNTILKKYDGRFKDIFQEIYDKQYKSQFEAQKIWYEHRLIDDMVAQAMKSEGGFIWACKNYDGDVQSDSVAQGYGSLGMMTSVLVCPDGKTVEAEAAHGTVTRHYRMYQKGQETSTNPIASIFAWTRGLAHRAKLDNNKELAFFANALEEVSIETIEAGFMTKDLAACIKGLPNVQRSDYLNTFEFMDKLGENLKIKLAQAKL
T cruzi growth-2: T. cruzi intracellular proliferation inhibitors, confirmation, cell-based, NIH3T3 host, beta-gal parasite, luminescence, cherry-pick. shares compounds with T cruzi growth-1. T. cruzi beta-gal in NIH3T3, GalScreen luminescence, 90 h. inhibition, % at 8.35 µM. actives 72% (n = 5,600). AID 651739, 2012;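 active means mean replicate inhibition above about 95% and at least 55% of replicates individually reaching it, limit read from the data; inconclusive means only one of the two criteria is met; inactive means neither criterion is met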
T cruzi growth-3: inhibitors of intracellular T. cruzi replication, confirmation, NIH3T3 host cells, beta-gal parasites, cherry-pick, set 2; shares compounds with T cruzi growth-1; T. cruzi beta-gal in NIH3T3, GalScreen luminescence, 90 h; inhibition, % at 2.09 µM; actives 21% (n = 5,600);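 active means mean inhibition above about 95%, with at least 55% of replicates also reaching it, limit read from the data; inconclusive means meets just one of the two conditions; inactive means meets neither condition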
NIH3T3 tox: cytotoxicity in mouse NIH/3T3 fibroblasts, confirmation, cytotoxicity control for T. cruzi proliferation inhibitor project, cell-based, cherry-pick, single point; shares compounds with T cruzi growth-1; NIH/3T3 viability, CellTiter-Glo ATP luminescence, 90 h; cytotoxicity (signal decrease), % at 8.35 µM; actives 14% (n = 5,600); AID 651742, 2012;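 active means mean signal decrease across replicates above about 35% based on untreated-well scatter, with enough replicates individually passing, limit read from the data; inconclusive means no rule stated though some were filed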
NIH3T3 tox 2: NIH/3T3 fibroblast cytotoxicity, confirmation, cytotoxicity control, cell-based, cherry-pick, single point, set 2; inhibition, % at 24.9 µM; actives 56% (n = 5,600); NIH/3T3 viability, CellTiter-Glo ATP luminescence, 90 h; shares compounds with T cruzi growth-1; AID 651744, 2012;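 active means mean loss of cell viability signal at or above a set limit, and enough replicates individually reaching it; inconclusive means meets only the mean limit or only the replicate share; inactive means meets neither condition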
Each line names hits and unclear results; the compound was inactive in the other large screens (follow-up assays come after a bar, where shown). The sample as a whole holds a higher share of hits than the screen did.

COc1ccc2c(c1O)-c1cc(O)cc3c1[C@@H](C2)N(C)CC3	none (no result: T cruzi growth-1, GASC1 inh)
O=C(Cc1ccncc1)N1CCCCN2[C@H](CO)[C@H](c3ccc(C#CC4(O)CCCC4)cc3)[C@@H]2C1	none (no result: IDH1 mut inh)
CC=Cc1ccc2n(c1=O)C[C@@H]1[C@@H](CO)[C@H](C(=O)OC)[C@H]2N1C(=O)CC (mixture of isomers)	none (no result: IDH1 mut inh)
COc1ccc(-c2ccc([C@H]3[C@@H](CO)N4CCCCN(C(=O)Cc5ccncc5)C[C@H]34)cc2)cc1	none (no result: IDH1 mut inh)
O=C(Cc1ccccc1)N1CCCCN2[C@@H](CO)[C@H](c3ccc(-c4ccccc4)cc3)[C@@H]2C1	T cruzi growth-1 100 (no result: IDH1 mut inh) | T cruzi growth-2 103 | T cruzi growth-3 inactive | NIH3T3 tox inactive | NIH3T3 tox 2 102
COc1ccc(C#Cc2ccc([C@@H]3[C@@H](CO)N4CCCCN(C(=O)Cc5ccncc5)C[C@@H]34)cc2)cc1	T cruzi growth-1 117 (no result: IDH1 mut inh) | T cruzi growth-2 104 | T cruzi growth-3 inactive | NIH3T3 tox inactive | NIH3T3 tox 2 102
C/C=C/c1ccc([C@@H]2[C@@H](CO)N3CCCCN(C(=O)Cc4ccncc4)C[C@H]23)cc1	none (no result: IDH1 mut inh)
CCc1ccc(NC2=NCCS2)cc1	none (no result: T cruzi growth-1, GASC1 inh)
COc1ccc(-c2ccc([C@H]3[C@@H](CO)N4CCCCN(C(=O)Cc5ccccc5)C[C@H]34)cc2)cc1	none (no result: IDH1 mut inh)
COc1ccc(C#Cc2ccc([C@@H]3[C@H]4CN(C(=O)Cc5ccncc5)CCCCN4[C@H]3CO)cc2)cc1	T cruzi growth-1 106 (no result: IDH1 mut inh) | T cruzi growth-2 inactive | T cruzi growth-3 inactive | NIH3T3 tox inactive | NIH3T3 tox 2 100
O=C(Cc1cccnc1)N1CCCCN2[C@H](CO)[C@H](c3ccc(C#CC4(O)CCCC4)cc3)[C@@H]2C1	none (no result: IDH1 mut inh)
COc1ccc(-c2ccc([C@H]3[C@H]4CN(C(=O)Cc5ccccc5)CCCCN4[C@H]3CO)cc2)cc1	none (no result: IDH1 mut inh)
COc1ccc(OC(=O)N(C)C[C@H]2OCc3ccccc3-c3c(n(C)c4ccccc34)C(=O)N([C@@H](C)CO)C[C@H]2C)cc1	none (no result: T cruzi growth-1, IDH1 mut inh)
O=C(Cc1ccccc1)N1CC2(C1)[C@H](c1ccccc1)[C@@H](CO)N2Cc1cccc(Cl)c1	none (no result: T cruzi growth-1, IDH1 mut inh)
COc1ccc(-c2ccc([C@@H]3[C@@H](CO)N4CCCCN(C(=O)Cc5ccccc5)C[C@H]34)cc2)cc1	T cruzi growth-1 inconclusive (no result: IDH1 mut inh) | T cruzi growth-2 97 | T cruzi growth-3 inactive | NIH3T3 tox inactive | NIH3T3 tox 2 105
C[C@@H]1CN([C@H](C)CO)C(=O)c2c(c3ccccc3n2C)-c2ccccc2CO[C@@H]1CN(C)C(=O)Oc1ccccc1	none (no result: T cruzi growth-1, IDH1 mut inh)
N#Cc1ccc(-c2ccc([C@@H]3[C@@H](CO)N4CCCCN(C(=O)Cc5ccccc5)C[C@H]34)cc2)cc1	none (no result: IDH1 mut inh)
COc1c2c(cc3c1OCO3)CCN(C)C2	none (no result: T cruzi growth-1, GASC1 inh)
C/C=C/c1ccc(C2[C@@H]3CN(C(=O)C4CCCC4)C[C@H]2N3)cc1 (stereo not given in full)	none (no result: T cruzi growth-1, IDH1 mut inh)
COc1ccc(-c2ccc([C@@H]3[C@H](CO)N4CCCCN(C(=O)Cc5ccncc5)C[C@@H]34)cc2)cc1	T cruzi growth-1 99 (no result: IDH1 mut inh) | T cruzi growth-2 98 | T cruzi growth-3 inactive | NIH3T3 tox inactive | NIH3T3 tox 2 29
O=C(O)[C@@H]1[C@@H](CO)[C@@H]2Cn3c(ccc(-c4ccncc4)c3=O)[C@H]1N2C(=O)C1CCCC1	none (no result: T cruzi growth-1, IDH1 mut inh)
O=C(Cc1cccnc1)N1CCCCN2[C@H](CO)[C@@H](c3ccc(C#CC4CCCC4)cc3)[C@H]2C1	T cruzi growth-1 inconclusive (no result: IDH1 mut inh) | T cruzi growth-2 inactive | T cruzi growth-3 inactive | NIH3T3 tox inactive | NIH3T3 tox 2 104
O=C(Cc1ccncc1)N1CCCCN2[C@H](CO)[C@@H](c3ccc(C#CC4(O)CCCC4)cc3)[C@@H]2C1	T cruzi growth-1 105 (no result: IDH1 mut inh) | T cruzi growth-2 inactive | T cruzi growth-3 inactive | NIH3T3 tox inactive | NIH3T3 tox 2 inactive
COc1ccc2c3c4n(c2c1)[C@@H](C=C(C)C)OOC(C)(C)C[C@@H]4N1C(=O)[C@@H]2CCCN2C(=O)[C@]1(O)[C@H]3OCC=C(C)C	none (no result: T cruzi growth-1, GASC1 inh)
N#Cc1cccc(-c2ccc([C@H]3[C@H](CO)N4CCCCN(C(=O)Cc5ccccc5)C[C@@H]34)cc2)c1	T cruzi growth-1 102 (no result: IDH1 mut inh) | T cruzi growth-2 inactive | T cruzi growth-3 inactive | NIH3T3 tox inactive | NIH3T3 tox 2 42
COC(=O)[C@H]1[C@H](CO)[C@H]2Cn3c(ccc(/C=C/c4ccccc4)c3=O)[C@@H]1N2Cc1ccccc1F	none (no result: IDH1 mut inh)
O=C(O)[C@H]1[C@H](CO)[C@H]2Cn3c(ccc(-c4ccncc4)c3=O)[C@@H]1N2C(=O)C1CCCC1	none (no result: T cruzi growth-1, IDH1 mut inh)
CCCN(CCC)CCc1c[nH]c2ccc(C(N)=O)cc12	none (no result: T cruzi growth-1, GASC1 inh)
N#Cc1cccc(-c2ccc([C@@H]3[C@@H](CO)N4CCCCN(C(=O)Cc5ccncc5)C[C@H]34)cc2)c1	T cruzi growth-1 108 (no result: IDH1 mut inh) | T cruzi growth-2 inactive | T cruzi growth-3 inactive | NIH3T3 tox inactive | NIH3T3 tox 2 37
N#Cc1cccc(-c2ccc([C@H]3[C@@H](CO)N4CCCCN(C(=O)Cc5cccnc5)C[C@H]34)cc2)c1	none (no result: IDH1 mut inh)
CC(C)=CC1C(C(=O)OCc2coc(Cc3ccccc3)c2)C1(C)C (stereo not given)	none (no result: T cruzi growth-1, GASC1 inh)
N#Cc1cccc(-c2ccc([C@H]3[C@H](CO)N4CCCCN(C(=O)Cc5cccnc5)C[C@@H]34)cc2)c1	T cruzi growth-1 109 (no result: IDH1 mut inh) | T cruzi growth-2 103 | T cruzi growth-3 inactive | NIH3T3 tox inactive | NIH3T3 tox 2 55
N#Cc1nn(-c2c(Cl)cc(C(F)(F)F)cc2Cl)c(N)c1S(=O)C(F)(F)F (stereo not given)	none (no result: T cruzi growth-1, GASC1 inh)
O=c1cccc2n1CC1CNCC2C1 (stereo not given)	none (no result: T cruzi growth-1, GASC1 inh)
O=C(Cc1ccccc1)N1CCCCN2[C@H](C1)[C@@H](c1ccc(-c3ccccc3)cc1)[C@@H]2CO	none (no result: IDH1 mut inh)
O=C(Cc1cccnc1)N1CCCCN2[C@H](CO)[C@H](c3ccc(C#CC4CCCC4)cc3)[C@H]2C1	T cruzi growth-1 100 (no result: IDH1 mut inh) | T cruzi growth-2 100 | T cruzi growth-3 inactive | NIH3T3 tox inactive | NIH3T3 tox 2 106
N#Cc1cccc(-c2ccc([C@@H]3[C@H](CO)N4CCCCN(C(=O)Cc5cccnc5)C[C@@H]34)cc2)c1	none (no result: IDH1 mut inh)
